Test results taken from PMC6916429 (ACS infectious diseases, 2019).
“And” between values parts separate entries of the source, which are not always exact repeats. Equal values may be shown once. Blank lines part the entries; values can stand above or below the molecule they belong to.

Experiments:
[1] = system: S. aureus biofilms (UAMS-1); experiment: Biofilm killing assay; type: cell-based; conditions: 10 times the MIC, 24 hours, compared with the control
Method in brief: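 Overnight stationary UAMS-1 culture diluted 1:20 in BHI broth and grown 24 h at 37 °C in tissue-culture-treated 96-well plates. Wells PBS-washed twice, then exposed to test compound in fresh medium for 24 h. Washed again, biofilms disrupted by sonication in PBS, serially diluted, and spotted on BHI agar overnight at 37 °C for cfu counts. One-way ANOVA with Dunnett's test.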

[2] = biological target: T1, S. aureus ClpP (caseinolytic protease) (S. aureus NCTC 8325), Q2G036; experiment: AUC; conditions: remark: other sources report otherwise
T1 chain: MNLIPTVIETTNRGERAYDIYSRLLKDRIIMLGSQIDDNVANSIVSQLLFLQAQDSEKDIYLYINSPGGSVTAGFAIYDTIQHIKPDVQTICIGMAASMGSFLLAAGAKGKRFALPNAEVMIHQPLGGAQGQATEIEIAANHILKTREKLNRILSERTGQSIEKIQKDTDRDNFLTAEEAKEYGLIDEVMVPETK

[3] = biological target: T1, S. aureus ClpP (caseinolytic protease) …; experiment: crystal structure; conditions: remark: other sources report otherwise

Molecule: CO[C@H]1/C=C/O[C@@]2(C)Oc3c(C)c(O)c4c(O)c(c(/C=N/N5CCN(C)CC5)c(O)c4c3C2=O)NC(=O)/C(C)=C\C=C\[C@H](C)[C@H](O)[C@@H](C)[C@@H](O)[C@@H](C)[C@H](OC(C)=O)[C@@H]1C [rifampin]
- reduction in growth of mature S. aureus biofilms [1]: limited reduction

- stoichiometry N [2]: 14 and 7
- stoichiometry N [3]: 14
B1: S. aureus ClpP (caseinolytic protease), Q2G036 1-195 (enzyme)
chain: T1 chain
